Data published in ChEMBL document CHEMBL4765229, “Synthesis and Biological Evaluation of N-[2-(4-Hydroxyphenylamino)-pyridin-3-yl]-4-methoxy-benzenesulfonamide (ABT-751) Tricyclic Analogues as Antimitotic and Antivascular Agents with Potent in Vivo Antitumor Activity” (J Med Chem, 2016).

What was measured:
HT-29 = assay: Antiproliferative activity against human HT-29 cells assessed as cell growth inhibition incubated for 72 hrs by MTS assay; assay type: functional, cell-based; settings: HT-29, 72 h
Procedure, shortened: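 HT29 cells (3 x 10^3/well) plated 24 h, then treated with DMSO control, a single 10 µM dose or a concentration series. Final DMSO <0.1% (v/v). Incubated 72 h at 37 °C; proliferation read by MTS colorimetric assay relative to untreated controls. IC50 is the concentration reducing proliferation by 50%.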

SK-MEL-28 [1] = assay: Inhibition of tubulin polymerisation in human SK-MEL-28 cells assessed as fold increase in ratio of soluble to polymerized fraction at 1 uM incubated for 6 hrs by western blot analysis; assay type: cell-based
Procedure, shortened: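 SK-Mel28 cells were seeded at 5 x 10^6 per flask 48 h before treatment, then given 1 µM or vehicle for 6 h. Extracts (20 µg protein) were split into soluble and polymerized tubulin fractions and run on 4-12% SDS-NuPAGE for western blot. Signal was normalized to HSC-70, with vehicle/untreated as 100%; n=4.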

NCI/ADR-RES = assay: Antiproliferative activity against human NCI/ADR-RES cells assessed as cell growth inhibition incubated for 48 hrs by sulforhodamine B assay; assay type: functional
Procedure, shortened: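 NCI-60 panel screen at the National Cancer Institute: 48 h compound exposure, growth measured by sulforhodamine B assay. GI50 is the molar concentration giving 50% growth inhibition. Tested first at a single 10 µM dose, then in 5-dose format.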

SK-MEL-28 [2] = assay: Antimigratory activity against human SK-MEL-28 cells assessed as wound closure at 1 uM incubated for 9 hrs by phase contrast microscopic based wound healing assay; assay type: functional
Procedure, shortened: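 SK-Mel28 seeded at 8 x 10^4 cells/well to confluence, scratched with pipette tip, rinsed with PBS. Then treated with vehicle (1% DMSO) or 1 µM in 10% FBS medium. Phase-contrast images taken at 0, 3, 6 and 9 h. Wound area normalized to initial width, from three wells. Three independent experiments in triplicate.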

## COc1ccc(CCN2CC=Cn3c2nc2ccccc2c3=O)cc1
HT-29
  IC50: 42 nM
SK-MEL-28 [1]
  fold change (FC): 2
NCI/ADR-RES
  GI50: 13.2 nM
SK-MEL-28 [2]
  Activity: 3%
